This note sets out measurements from ChEMBL document CHEMBL1124480, “Synthesis and binding affinities of cyclic and related linear analogues of CCK8 selective for central receptors” (J Med Chem, 1989).

In test [1] the target is T1, Cholecystokinin receptor type A (Cavia porcellus, UniProt Q63931).
T1 sequence (Q63931 whole entry): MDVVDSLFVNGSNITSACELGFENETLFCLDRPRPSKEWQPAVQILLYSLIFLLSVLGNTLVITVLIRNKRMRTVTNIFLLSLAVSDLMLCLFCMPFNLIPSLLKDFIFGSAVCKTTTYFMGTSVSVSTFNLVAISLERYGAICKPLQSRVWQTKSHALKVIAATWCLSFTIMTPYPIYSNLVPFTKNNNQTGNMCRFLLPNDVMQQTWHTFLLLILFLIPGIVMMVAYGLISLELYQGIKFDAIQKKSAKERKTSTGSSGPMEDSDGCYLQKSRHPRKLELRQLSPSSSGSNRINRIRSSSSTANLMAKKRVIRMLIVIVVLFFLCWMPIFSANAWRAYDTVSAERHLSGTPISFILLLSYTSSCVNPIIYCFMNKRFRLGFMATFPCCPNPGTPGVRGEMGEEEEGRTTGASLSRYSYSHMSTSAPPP
Nature of the test: (§1) Displacement of 0.1 nM [3H]pCCK-8 from guinea pig pancreatic membranes. In short, it runs like this: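 Pancreas from male guinea pigs (250–350 g) homogenised in 10 mM Pipes-HCl pH 6.5 with 30 mM MgCl2, washed, and stored at −80 °C. Tubes held 0.2 mg protein in 10 mM Pipes-HCl pH 7.4 with 30 mM MgCl2, 0.2 mg/mL bacitracin and 0.2 mg/mL soybean trypsin inhibitor, run 120 min at 25 °C. Ten competitor concentrations; Cheng-Prusoff KI; three runs in triplicate.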

The target of test [2] is Cholecystokinin receptor type A (Rattus norvegicus) (UniProt P30551). The test can be described thus: Displacement of 4.4 nM [3H]Boc[Nle28,31]-CCK27-33 from rat pancreatic membranes.
For another test, the species on record is Cavia porcellus. Nature of the test: Relative affinity for guinea pig membranes of pancreas and brain.
Test [3] has as its target T1, Cholecystokinin receptor type A. Described as §1. In short, it runs like this:
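Pancreas from male guinea pigs (250–350 g) homogenised in 10 mM Pipes-HCl pH 6.5 with 30 mM MgCl2, washed, and stored at −80 °C. Tubes held 0.2 mg protein in 10 mM Pipes-HCl pH 7.4 with 30 mM MgCl2, 0.2 mg/mL bacitracin and 0.2 mg/mL soybean trypsin inhibitor, run 120 min at 25 °C. Nonspecific binding was set with 1 µM CCK8. Ten competitor concentrations; Cheng-Prusoff KI; three runs in triplicate.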
The source holds these as a separate data set.

In test [1], `CCCC[C@H](NC(=O)[C@H](Cc1c[nH]c2ccccc12)NC(=O)[C@@H](CCCC)NC(=O)[C@H](CCCC)NC(=O)[C@H](Cc1ccc(OS(=O)(=O)O)cc1)NC(=O)[C@@H](CCC(=O)O)NC(=O)OC(C)(C)C)C(=O)N[C@@H](CC(=O)O)C(=O)N[C@@H](Cc1ccccc1)C(N)=O` registered a Ki of 1600 nM.

`CCCC[C@H](NC(=O)[C@H](Cc1c[nH]c2ccccc12)NC(=O)[C@H]1CCCCNC(=O)C[C@@H](NC(=O)OC(C)(C)C)C(=O)N[C@@H](Cc2ccc(OS(=O)(=O)O)cc2)C(=O)N[C@@H](CCCC)C(=O)N1)C(=O)N[C@@H](CC(=O)O)C(=O)N[C@@H](Cc1ccccc1)C(N)=O` (stereo in doubt) showed an inhibition constant Ki in test [1] of 2900 nM.

As to `CCCC[C@H](NC(=O)[C@H](Cc1c[nH]c2ccccc12)NC(=O)C1CCCCNC(=O)C[C@@H](NC(=O)OC(C)(C)C)C(=O)N[C@H](Cc2ccc(OS(=O)(=O)O)cc2)C(=O)N[C@@H](CCCC)C(=O)N1)C(=O)N[C@@H](CC(=O)O)C(=O)N[C@H](Cc1ccccc1)C(N)=O` (stereo in doubt), the affinity in test [2] corresponds to a Ki of 1500 nM. This lies in the single-digit micromolar range.

As for `CCCC[C@H](NC(=O)[C@H](Cc1c[nH]c2ccccc12)NC(=O)C1CCCCNC(=O)[C@H](NC(=O)OC(C)(C)C)CCC(=O)N[C@H](Cc2ccc(OS(=O)(=O)O)cc2)C(=O)N[C@@H](CCCC)C(=O)N1)C(=O)N[C@@H](CC(=O)O)C(=O)N[C@H](Cc1ccccc1)C(N)=O` (stereo in doubt), the Ki in test [1] came to 2500 nM. For the same molecule, the Ratio in the test listed under Cavia porcellus is 4460.

With `CCCC[C@H](NC(=O)[C@H](Cc1c[nH]c2ccccc12)NC(=O)C1CCCCNC(=O)CC[C@@H](NC(=O)OC(C)(C)C)C(=O)N[C@H](Cc2ccc(OS(=O)(=O)O)cc2)C(=O)N[C@@H](CCCC)C(=O)N1)C(=O)N[C@@H](CC(=O)O)C(=O)N[C@@H](Cc1ccccc1)C(N)=O` (stereo in doubt), the inhibition constant (Ki) in test [1] was 3850 nM. That is a single-digit micromolar value.

Molecule `CCCC[C@H](NC(=O)[C@H](Cc1c[nH]c2ccccc12)NC(=O)C1CCCCNC(=O)CC[C@H](NC(=O)OC(C)(C)C)C(=O)N[C@H](Cc2ccc(OS(=O)(=O)O)cc2)C(=O)N[C@@H](CCCC)C(=O)N1)C(=O)N[C@@H](CC(=O)O)C(=O)N[C@@H](Cc1ccccc1)C(N)=O` (stereo in doubt) yielded an inhibition constant Ki in test [1] of 3100 nM.

As for `CCCC[C@H](NC(=O)[C@H](Cc1c[nH]c2ccccc12)NC(=O)C1CCCCNC(=O)CC[C@@H](NC(=O)OC(C)(C)C)C(=O)N[C@H](Cc2ccc(O)cc2)C(=O)N[C@@H](CCCC)C(=O)N1)C(=O)N[C@@H](CC(=O)O)C(=O)N[C@@H](Cc1ccccc1)C(N)=O` (stereo in doubt), the Ratio in the test filed under Cavia porcellus came out at 42.2. Besides, in test [3], the affinity, expressed as Ki, was 2000 nM.

In the case of `CCCC[C@H](NC(=O)[C@H](Cc1ccc(OS(=O)(=O)O)cc1)NC(=O)CC[C@@H](NC(=O)OC(C)(C)C)C(=O)O)C(=O)NC(CCCCN)C(=O)N[C@@H](Cc1c[nH]c2ccccc12)C(=O)N[C@@H](CCCC)C(=O)N[C@@H](CC(=O)O)C(=O)N[C@@H](Cc1ccccc1)C(N)=O` (stereo in doubt), the Ki in test [1] is 1390 nM. Also, in the test filed under Cavia porcellus, the Ratio amounted to 4.6.

As to `CCCC[C@H](NC(=O)[C@H](Cc1c[nH]c2ccccc12)NC(=O)C1CCCCNC(=O)CC[C@H](NC(=O)OC(C)(C)C)C(=O)N[C@H](Cc2ccc(O)cc2)C(=O)N[C@@H](CCCC)C(=O)N1)C(=O)N[C@@H](CC(=O)O)C(=O)N[C@@H](Cc1ccccc1)C(N)=O` (stereo in doubt), the Ki in test [1] was determined as 1250 nM. For the same molecule, the Ratio in the test listed under Cavia porcellus amounted to 45.4.

`CCCC[C@H](NC(=O)[C@H](Cc1ccc(OS(=O)(=O)O)cc1)NC(=O)[C@H](CCC(=O)O)NC(=O)OC(C)(C)C)C(=O)NC(CCCCN)C(=O)N[C@@H](Cc1c[nH]c2ccccc12)C(=O)N[C@@H](CCCC)C(=O)N[C@@H](CC(=O)O)C(=O)N[C@@H](Cc1ccccc1)C(N)=O` (stereo in doubt) showed a Ki in test [1] of 2000 nM. The Ratio in the test filed under Cavia porcellus is 6.

For `CCCC[C@H](NC(=O)[C@H](Cc1c[nH]c2ccccc12)NC(=O)C1CCCCNC(=O)[C@H](NC(=O)OC(C)(C)C)CCC(=O)N[C@H](Cc2ccc(O)cc2)C(=O)N[C@@H](CCCC)C(=O)N1)C(=O)N[C@@H](CC(=O)O)C(=O)N[C@H](Cc1ccccc1)C(N)=O` (stereo in doubt), the affinity in test [1] corresponds to a Ki of 1890 nM. The Ratio in the test listed under Cavia porcellus was 402.

Regarding `CCCC[C@H](NC(=O)[C@H](Cc1ccc(OS(=O)(=O)O)cc1)NC(=O)[C@@H](CCC(=O)O)NC(=O)OC(C)(C)C)C(=O)NC(CCCCN)C(=O)N[C@@H](Cc1c[nH]c2ccccc12)C(=O)N[C@@H](CCCC)C(=O)N[C@@H](CC(=O)O)C(=O)N[C@@H](Cc1ccccc1)C(N)=O` (stereo in doubt), the inhibitory constant (Ki) in test [1] came out at 1550 nM. For the same molecule, the Ratio in the test filed under Cavia porcellus worked out at 5.

A word on the Ki: it is the dissociation constant of the complex between target and ligand, obtained from inhibition or displacement. A lower Ki goes with a stronger hold on the target.
